Results reported in ChEMBL document CHEMBL1149384, “Identification of a novel spiropiperidine opioid receptor-like 1 antagonist class by a focused library approach featuring 3D-pharmacophore similarity” (J Med Chem, 2006).

Legend:
[1] = molecular target: T1, Nociceptin receptor (Homo sapiens, UniProt P41146); test: Antagonist activity on nociceptin-induced [35S]GTP-gamma-S binding to ORL1 expressed in CHO cells; format: functional, cell-based
Procedure, shortened: (§1)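 [35S]GTPγS binding in membrane fractions from CHO cells stably expressing human ORL1. Antagonism: IC50 against nociceptin-stimulated binding. Agonism: EC50 relative to maximal binding produced by nociceptin. Means of three independent determinations, each in duplicate.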

[2] = molecular target: T1, Nociceptin receptor; test: Agonist activity on nociceptin-induced maximal [35S]GTP-gamma-S binding to ORL1 expressed in CHO cells; format: functional, cell-based; procedure, shortened: as §1
[3] = molecular target: T1, Nociceptin receptor; test: Displacement of [125I]Tyr-nociceptin from cloned human ORL1 expressed in CHO cells; format: cell-based
Procedure, shortened: (§2)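 Radioligand displacement using membrane fractions of CHO cells stably expressing cloned human receptors. IC50 reported as mean of three independent determinations, each in duplicate.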

[4] = molecular target: Mu-type opioid receptor (Homo sapiens, UniProt P35372); test: Displacement of [3H]diprenorphin from cloned human mu opioid receptor expressed in CHO cells; format: cell-based; procedure, shortened: as §2
[5] = molecular target: Kappa-type opioid receptor (Homo sapiens, UniProt P41145); test: Displacement of [3H]U-69593 from cloned human kappa opioid receptor expressed in CHO cells; format: cell-based; procedure, shortened: as §2
[6] = molecular target: Delta-type opioid receptor (Homo sapiens, UniProt P41143); test: Displacement of [3H]naltrindole from cloned human delta opioid receptor expressed in CHO cells; format: cell-based; procedure, shortened: as §2
[7] = Distribution coefficient (LogD) between octanol and buffer; format: physicochemical
[8] = test system: Rattus norvegicus; test: Brain level in rat after administration of 10 mg/kg, sc; format: ADME, organism-based; parameters: dose 10 mg/kg, route subcutaneous; details: in vivo
Procedure, shortened: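 Rats dosed 10 mg/kg sc. Plasma and brain collected 1 h after dosing and drug concentration measured, n = 3 per group. Plasma in nM, brain in nmol/g brain.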

[9] = test system: Mus musculus; test: Antagonist activity as % reversal against the reduction in locomotor activity produced by an ORL1 agonist in CD1 mice at 10 mg/kg, sc; format: functional; parameters: scale not given: the % may be the effect or the level left; details: route subcutaneous
Procedure, shortened: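 Mice given test agent 10 mg/kg sc against an ORL1 agonist that reduces locomotor activity. Activity counted over 60 min. Value is % reversal of the agonist response, mean ± SEM, n = 7–8 per group.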

Chain of Delta-type opioid receptor (P41143 whole entry): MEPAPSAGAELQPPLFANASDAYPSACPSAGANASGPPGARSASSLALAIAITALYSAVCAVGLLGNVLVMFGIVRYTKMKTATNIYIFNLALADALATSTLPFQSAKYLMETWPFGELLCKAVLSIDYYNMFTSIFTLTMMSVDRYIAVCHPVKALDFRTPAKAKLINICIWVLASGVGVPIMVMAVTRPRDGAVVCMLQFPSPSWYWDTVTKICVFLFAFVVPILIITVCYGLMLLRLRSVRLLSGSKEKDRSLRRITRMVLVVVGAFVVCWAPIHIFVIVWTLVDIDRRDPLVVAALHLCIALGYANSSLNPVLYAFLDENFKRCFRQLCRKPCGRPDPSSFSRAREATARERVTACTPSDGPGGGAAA
Chain of Mu-type opioid receptor (P35372 whole entry): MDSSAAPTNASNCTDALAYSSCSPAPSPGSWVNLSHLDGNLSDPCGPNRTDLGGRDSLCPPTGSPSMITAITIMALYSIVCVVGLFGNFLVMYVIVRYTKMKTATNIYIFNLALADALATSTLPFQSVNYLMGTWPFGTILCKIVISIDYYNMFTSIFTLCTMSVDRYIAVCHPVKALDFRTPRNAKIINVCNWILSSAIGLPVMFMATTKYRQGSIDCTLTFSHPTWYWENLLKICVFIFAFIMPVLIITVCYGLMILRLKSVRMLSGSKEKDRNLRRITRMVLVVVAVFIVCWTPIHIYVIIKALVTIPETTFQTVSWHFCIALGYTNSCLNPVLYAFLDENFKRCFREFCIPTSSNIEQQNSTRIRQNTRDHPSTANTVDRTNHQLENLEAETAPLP
T1 sequence (P41146 whole entry): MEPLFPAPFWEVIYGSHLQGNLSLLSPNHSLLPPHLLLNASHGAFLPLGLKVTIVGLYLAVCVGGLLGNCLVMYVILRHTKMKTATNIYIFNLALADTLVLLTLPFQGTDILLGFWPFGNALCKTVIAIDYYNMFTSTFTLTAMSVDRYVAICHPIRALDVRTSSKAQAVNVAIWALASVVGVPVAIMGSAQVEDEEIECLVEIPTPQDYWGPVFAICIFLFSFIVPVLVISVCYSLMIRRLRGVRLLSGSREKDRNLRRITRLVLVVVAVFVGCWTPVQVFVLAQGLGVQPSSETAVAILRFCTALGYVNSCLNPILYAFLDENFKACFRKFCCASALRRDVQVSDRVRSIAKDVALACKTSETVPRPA
Chain of Kappa-type opioid receptor (P41145 whole entry): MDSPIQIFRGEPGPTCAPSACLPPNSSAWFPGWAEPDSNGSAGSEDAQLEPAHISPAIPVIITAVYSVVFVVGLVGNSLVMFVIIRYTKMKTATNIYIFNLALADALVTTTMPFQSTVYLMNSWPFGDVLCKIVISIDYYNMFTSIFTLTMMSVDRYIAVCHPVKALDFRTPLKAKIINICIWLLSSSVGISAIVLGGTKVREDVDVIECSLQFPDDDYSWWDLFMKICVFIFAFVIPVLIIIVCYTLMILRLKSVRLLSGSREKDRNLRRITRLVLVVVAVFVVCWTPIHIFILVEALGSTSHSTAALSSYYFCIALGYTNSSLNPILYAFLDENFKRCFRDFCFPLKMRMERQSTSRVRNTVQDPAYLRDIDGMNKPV

| SMILES | IC50 [3] [nM] | also measured |
| --- | --- | --- |
| O=C(NCCCN1CCC2(CCc3ccccc32)CC1)c1ccccc1Oc1ccccc1 | 8.2 | IC50 [1]: 4 nM; EC50 [2]: > 10000 nM; IC50 [4]: > 10000 nM; IC50 [5]: 9600 nM; IC50 [6]: > 10000 nM |
| O=C(NCCCN1CCC2(CCc3ccccc32)CC1)c1cccc2c1Cc1ccccc1-2 | > 1000 |  |
| O=C(NCCCN1CCC2(CCc3ccccc32)CC1)C1(c2ccccc2)CCCCC1 | 630 |  |
| Cc1onc(-c2ccccc2)c1C(=O)NCCCN1CCC2(CCc3ccccc32)CC1 | > 1000 |  |
| O=C(/C=C/c1c[nH]c2ccccc12)NCCCN1CCC2(CCc3ccccc32)CC1 | > 1000 |  |
| CC1=Cc2ccccc2C1C(=O)NCCCN1CCC2(CCc3ccccc32)CC1 (configuration not stated) | > 1000 |  |
| O=C(Cc1ccccc1)C(=O)NCCCN1CCC2(CCc3ccccc32)CC1 | > 1000 |  |
| O=C(NCCCN1CCC2(CCc3ccccc32)CC1)C1Cc2ccccc2N1c1ccccc1 (configuration not stated) | > 1000 |  |
| O=C(NCCCN1CCC2(CCc3ccccc32)CC1)[C@H]1CCCN1Cc1ccccc1 | 0.22 | IC50 [1]: 0.12 nM; EC50 [2]: > 1000 nM; IC50 [4]: 4300 nM; IC50 [5]: 950 nM; IC50 [6]: > 10000 nM; logD [7]: 2.7 |
| O=C(NCCCN1CCC2(CCc3ccccc32)CC1)c1ccccc1Cc1ccccc1 | 21 |  |
| O=C(CCc1c[nH]c2ccccc12)NCCCN1CCC2(CCc3ccccc32)CC1 | 360 |  |
| O=C(CC1Cc2ccccc2C1)NCCCN1CCC2(CCc3ccccc32)CC1 | > 1000 |  |
| O=C(NCCCN1CCC2(CCc3ccccc32)CC1)[C@H]1COCN1C(=O)OCc1ccccc1 | 131 |  |
| CN(CC(=O)NCCCN1CCC2(CCc3ccccc32)CC1)C(=O)c1ccccc1 | > 1000 |  |
| O=C(NCCCN1CCC2(CCc3ccccc32)CC1)[C@H](O)Cc1ccccc1 | > 1000 |  |
| O=C(NCCCN1CCC2(CCc3ccccc32)CC1)C(O)(c1ccccc1)C1CCCCC1 (configuration not stated) | > 1000 |  |
| COc1ccc2c(c1)CC(CC(=O)NCCCN1CCC3(CCc4ccccc43)CC1)C2=O (configuration not stated) | > 1000 |  |
| O=C(CSc1ccccc1)NCCCN1CCC2(CCc3ccccc32)CC1 | 170 |  |
| O=C(NCCCN1CCC2(CCc3ccccc32)CC1)C1(c2ccccc2)CCCC1 | > 1000 |  |
| O=C(NCCCN1CCC2(CCc3ccccc32)CC1)c1ncccc1Oc1ccccc1 | > 1000 |  |
| CC(NC(=O)c1ccccc1)C(=O)NCCCN1CCC2(CCc3ccccc32)CC1 (configuration not stated) | > 1000 |  |
| O=C(Cc1cccc(Oc2ccccc2)c1)NCCCN1CCC2(CCc3ccccc32)CC1 | 340 |  |
| O=C(CCCc1ccccc1)NCCCN1CCC2(CCc3ccccc32)CC1 | 350 |  |

| SMILES | IC50 [3] [nM] | also measured |
| --- | --- | --- |
| Cc1ccc(C(=O)/C=C/C(=O)NCCCN2CCC3(CCc4ccccc43)CC2)cc1 | > 1000 |  |
| O=C(NCCCN1CCC2(CCc3ccccc32)CC1)C1Cc2ccccc2C1 | > 1000 |  |
| O=C(NCCCN1CCC2(CCc3ccccc32)CC1)C1CC1c1ccccc1 (configuration not stated) | > 1000 |  |
| O=C(Cc1cccc2ccccc12)NCCCN1CCC2(CCc3ccccc32)CC1 | > 1000 |  |
| O=C(NCCCN1CCC2(CCc3ccccc32)CC1)[C@H]1CCC(=O)N1Cc1ccccc1 | 50 |  |
| COC(C(=O)NCCCN1CCC2(CCc3ccccc32)CC1)c1ccccc1 (configuration not stated) | > 1000 |  |
| O=C(NCCCN1CCC2(CCc3ccccc32)CC1)[C@H]1COC(=O)N1Cc1ccccc1 | 24 |  |
| COc1ccccc1/C=C\C(=O)NCCCN1CCC2(CCc3ccccc32)CC1 | > 1000 |  |
| O=C(CCc1ccccc1)NCCCN1CCC2(CCc3ccccc32)CC1 | 730 |  |
| O=C(NCCCN1CCC2(CCc3ccccc32)CC1)C1Cc2ccccc21 (configuration not stated) | > 1000 |  |
| O=C(NCCCN1CCC2(CCc3ccccc32)CC1)C(=O)c1c[nH]c2ccccc12 | 330 |  |
| C[C@@H](O)[C@H](NC(=O)c1ccccc1)C(=O)NCCCN1CCC2(CCc3ccccc32)CC1 | > 1000 |  |
| O=C(NCCCN1CCC2(CCc3ccccc32)CC1)c1ccccc1-c1ccccc1 | 10 | IC50 [1]: 8.3 nM; EC50 [2]: > 10000 nM; IC50 [4]: > 10000 nM; IC50 [5]: 3700 nM; IC50 [6]: > 10000 nM; logD [7]: 3.1 |
| O=C(NCCCN1CCC2(CCc3ccccc32)CC1)C(Cc1ccccc1)c1ccccc1 (configuration not stated) | > 1000 |  |
| O=C(N[C@H]1CCCC[C@H]1C(=O)NCCCN1CCC2(CCc3ccccc32)CC1)c1ccccc1 | > 1000 |  |
| O=C(NCCCN1CCC2(CCc3ccccc32)CC1)C1CCCCC1C(=O)Nc1ccccc1 (configuration not stated) | > 1000 |  |
| O=C(NCCCN1CCC2(CCc3ccccc32)CC1)[C@@H](O)Cc1ccccc1 | 12 | IC50 [1]: 7.5 nM; EC50 [2]: > 10000 nM; IC50 [4]: > 10000 nM; IC50 [5]: 6900 nM; IC50 [6]: > 10000 nM |
| O=C(CSc1nc2ccccc2s1)NCCCN1CCC2(CCc3ccccc32)CC1 | 290 |  |
| O=C1CC(C(=O)NCCCN2CCC3(CCc4ccccc43)CC2)c2ccccc21 (configuration not stated) | > 1000 |  |
| O=C(NCCCN1CCC2(CCc3ccccc32)CC1)c1ncccc1-c1ccccc1 | > 1000 |  |
| O=C(NCCCN1CCC2(CCc3ccccc32)CC1)C(=O)c1cnn(-c2ccccc2)c1C(F)(F)F | > 1000 |  |
| O=C(NCCCN1CCC2(CCc3ccccc32)CC1)c1ccccc1OCc1ccccc1 | 83 | IC50 [1]: 110 nM; EC50 [2]: > 10000 nM; IC50 [4]: > 10000 nM; IC50 [5]: 2300 nM; IC50 [6]: > 10000 nM |
| O=C(NCCCN1CCC2(CCc3ccccc32)CC1)c1ccccc1C(O)c1ccccc1 (configuration not stated) | 580 |  |

| SMILES | IC50 [3] [nM] | also measured |
| --- | --- | --- |
| CC(C)(C)C(Cc1ccccc1)C(=O)NCCCN1CCC2(CCc3ccccc32)CC1 (configuration not stated) | > 1000 |  |
| O=C(NCCCN1CCC2(CCc3ccccc32)CC1)c1ccc(-c2ccc(Cl)cc2)o1 | > 1000 |  |
| CC(C)(Oc1ccc(Cl)cc1)C(=O)NCCCN1CCC2(CCc3ccccc32)CC1 | 870 |  |
| O=C(Cc1ccc2ccccc2c1)NCCCN1CCC2(CCc3ccccc32)CC1 | > 1000 |  |
| O=C(NCCCN1CCC2(CCc3ccccc32)CC1)c1ncccc1C(O)c1ccccc1 (configuration not stated) | > 1000 |  |
| O=C(NCCCN1CCC2(CC1)OCc1ccccc12)[C@H]1CCCN1Cc1ccccc1 | 0.27 | Activity [8]: 4.37 nM/g; IC50 [1]: 0.15 nM; EC50 [2]: > 1000 nM; Activity [9]: 88%; IC50 [4]: 6700 nM; IC50 [5]: 2500 nM; IC50 [6]: > 10000 nM |
| O=C(NCCCN1CCC2(CCc3ccccc32)CC1)[C@@H]1CCCN1C(=O)c1ccccc1 | > 1000 |  |
| O=C(NCCCN1CCC2(CCc3ccccc32)CC1)c1cc(=O)c2ccccc2o1 | > 1000 |  |
| O=C(Cc1ccccc1)NCCCN1CCC2(CCc3ccccc32)CC1 | > 1000 |  |
| O=C(NCCCN1CCC2(CCc3ccccc32)CC1)c1cccc(Oc2ccccc2)c1 | > 1000 |  |
| O=C(NCCCN1CCC2(CCc3ccccc32)CC1)[C@@H]1CCCN1Cc1ccccc1 | 47 | IC50 [1]: 42 nM; EC50 [2]: > 10000 nM; IC50 [4]: > 10000 nM; IC50 [5]: 7900 nM; IC50 [6]: > 10000 nM |
| O=C(NCCCN1CCC2(CCc3ccccc32)CC1)C1CCN(c2ncccn2)CC1 | > 1000 |  |
| O=C(N[C@H]1CCCC[C@@H]1C(=O)NCCCN1CCC2(CCc3ccccc32)CC1)c1ccccc1 | > 1000 |  |
| CC(C)(C)OC(=O)NC1(C(=O)NCCCN2CCC3(CCc4ccccc43)CC2)CCCCC1 | > 1000 |  |
| O=C(NCCCN1CCC2(CCc3ccccc32)CC1)C1CCc2ccccc2C1 (configuration not stated) | > 1000 |  |
| O=C(NCCCN1CCC2(CCc3ccccc32)CC1)c1ccccc1Nc1ccccc1 | 230 |  |
| CC(=O)N/C(=C\c1ccccc1)C(=O)NCCCN1CCC2(CCc3ccccc32)CC1 | > 1000 |  |
| CC(Oc1ccc(Cl)cc1Cl)C(=O)NCCCN1CCC2(CCc3ccccc32)CC1 (configuration not stated) | > 1000 |  |
| O=C(/C=C/c1ccccc1)NCCCN1CCC2(CCc3ccccc32)CC1 | 540 |  |
| O=C(Cc1ccc2c(c1)OCO2)C(=O)NCCCN1CCC2(CCc3ccccc32)CC1 | > 1000 |  |
| CC(Oc1ccccc1)C(=O)NCCCN1CCC2(CCc3ccccc32)CC1 (configuration not stated) | 900 |  |
| O=C1N[C@@H](Cc2ccccc2)[C@@H](C(=O)NCCCN2CCC3(CCc4ccccc43)CC2)O1 | 30 |  |
